The source made the active and inactive calls. The calls are words filed in the database; no cut-off is given here.
Tests used:
[1] = target: 3',5'-cyclic-AMP phosphodiesterase 4B (Homo sapiens) (UniProt Q07343); assay: Inhibition of PDE4B expressed in Sf9 cells using cAMP as substrate at 30 uM preincubated for 15 mins prior substrate addition measured after 1 hr by luminescence-based spectrophotometry
Summary of the method: (§1)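 10 ng PDE4B enzyme (isolated from Sf9 cells) was preincubated 15 min with compound or DMSO vehicle, then incubated 1 h with 5 µM cAMP using a PDElight HTS cAMP phosphodiesterase kit. The reaction was stopped, then developed with detection reagent for 10 min in the dark. Luminescence (RLU) was read, and % inhibition was calculated as (RLU vehicle − RLU inhibitor)/RLU vehicle × 100.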

[2] = Ratio of inhibition of PDE4B over inhibition of PDE4D2
[3] = target: 3',5'-cyclic-AMP phosphodiesterase 4B (Homo sapiens) (UniProt Q07343); assay: Inhibition of PDE4B expressed in Sf9 cells using cAMP as substrate preincubated for 15 mins prior substrate addition measured after 1 hr by luminescence-based spectrophotometry; summary of the method: as §1
[4] = target: 3',5'-cyclic-AMP phosphodiesterase 4D (Homo sapiens) (UniProt Q08499); assay: Inhibition of PDE4D2 using cAMP as substrate at 30 uM preincubated for 15 mins prior substrate addition measured after 1 hr by luminescence-based spectrophotometry
3',5'-cyclic-AMP phosphodiesterase 4D (Homo sapiens), sequence (Q08499 whole entry): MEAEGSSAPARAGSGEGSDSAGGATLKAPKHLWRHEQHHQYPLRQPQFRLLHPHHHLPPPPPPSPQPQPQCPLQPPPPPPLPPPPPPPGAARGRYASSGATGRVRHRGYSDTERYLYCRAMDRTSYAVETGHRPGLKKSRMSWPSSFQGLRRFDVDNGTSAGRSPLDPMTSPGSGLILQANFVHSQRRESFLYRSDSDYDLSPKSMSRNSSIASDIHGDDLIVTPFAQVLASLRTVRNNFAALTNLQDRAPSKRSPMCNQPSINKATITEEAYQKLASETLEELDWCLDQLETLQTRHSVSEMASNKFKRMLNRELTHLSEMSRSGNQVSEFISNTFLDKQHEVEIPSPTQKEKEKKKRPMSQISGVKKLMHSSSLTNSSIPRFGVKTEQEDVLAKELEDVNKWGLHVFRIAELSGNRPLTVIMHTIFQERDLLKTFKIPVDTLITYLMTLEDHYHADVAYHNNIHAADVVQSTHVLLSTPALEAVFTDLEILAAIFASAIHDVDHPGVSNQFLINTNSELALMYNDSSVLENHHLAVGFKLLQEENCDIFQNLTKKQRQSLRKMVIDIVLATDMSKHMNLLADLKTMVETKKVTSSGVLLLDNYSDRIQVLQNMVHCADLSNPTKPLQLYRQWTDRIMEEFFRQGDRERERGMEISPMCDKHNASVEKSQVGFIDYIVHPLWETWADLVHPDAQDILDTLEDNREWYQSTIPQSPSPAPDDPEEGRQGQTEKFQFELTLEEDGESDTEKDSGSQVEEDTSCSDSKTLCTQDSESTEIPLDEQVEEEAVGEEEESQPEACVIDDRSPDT

3',5'-cyclic-AMP phosphodiesterase 4B (Homo sapiens), sequence (Q07343 whole entry): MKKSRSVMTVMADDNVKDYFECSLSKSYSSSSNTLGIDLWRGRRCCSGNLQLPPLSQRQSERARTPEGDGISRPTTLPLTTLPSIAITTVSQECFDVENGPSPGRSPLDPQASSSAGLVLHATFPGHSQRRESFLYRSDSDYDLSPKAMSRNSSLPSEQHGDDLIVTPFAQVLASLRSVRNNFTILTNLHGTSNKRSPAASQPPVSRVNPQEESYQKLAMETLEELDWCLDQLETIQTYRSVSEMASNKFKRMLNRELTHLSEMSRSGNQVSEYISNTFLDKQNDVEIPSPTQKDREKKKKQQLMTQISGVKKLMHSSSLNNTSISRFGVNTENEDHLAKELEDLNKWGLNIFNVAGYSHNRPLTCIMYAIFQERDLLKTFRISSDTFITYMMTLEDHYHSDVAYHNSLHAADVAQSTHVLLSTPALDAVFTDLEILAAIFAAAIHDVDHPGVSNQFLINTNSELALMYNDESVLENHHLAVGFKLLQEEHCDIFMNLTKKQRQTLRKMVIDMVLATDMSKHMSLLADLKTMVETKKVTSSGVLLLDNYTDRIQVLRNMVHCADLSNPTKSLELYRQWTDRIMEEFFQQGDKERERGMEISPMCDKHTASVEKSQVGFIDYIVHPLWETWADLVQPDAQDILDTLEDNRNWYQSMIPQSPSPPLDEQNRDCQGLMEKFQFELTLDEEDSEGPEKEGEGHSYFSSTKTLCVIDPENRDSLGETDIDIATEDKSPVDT

Row | inhibition [1] [%] | Ratio [2] | inhibition [3] | inhibition [4] [%] | Compound
1 | 69.1 |  |  |  | CCOC(=O)c1nn(C)c(-c2cccc(Cl)c2)c1C#CCO
2 | 59.2 |  |  |  | CCOC(=O)c1nn(C)c(-c2cccc(Cl)c2)c1C#CCCO
3 | 70 | 2 |  | 20 | CCOC(=O)c1n[nH]c(-c2cccc(Cl)c2)c1C#CC(C)(C)O
4 | 67.3 |  |  |  | CCOC(=O)c1nn(C)c(-c2cccc(Cl)c2)c1C#CC(C)(C)O

Second part, the compound before the results:

Row | Compound | inhibition [1] [%] | Ratio [2] | inhibition [3] | inhibition [4] [%]
5 | CCOC(=O)c1nn(C)c(-c2cccc(Cl)c2)c1C#CCCCC#N | 73.4 | 2 | Dose-dependent effect | 20
6 | CCOC(=O)c1n[nH]c(-c2cccc(Cl)c2)c1C#CC1(O)CCCCC1 | 21.1 |  |  | 
7 | Cc1c(C#Cc2ccccc2)cnn1C |  |  | Active | 
8 | Cc1nn(C)c(C)c1C#Cc1ccccc1 |  |  | Active | 
9 | CCOC(=O)c1n[nH]c(-c2cccc(Cl)c2)c1C#CCCCC#N | 71.1 | 2 |  | 20
10 | CCOC(=O)c1n[nH]c(-c2cccc(Cl)c2)c1C#CCO | 68.1 |  |  | 
11 | CCOC(=O)c1n[nH]c(-c2cccc(Cl)c2)c1C#Cc1ccccc1 | 70 | 2 |  | 20
12 | CCOC(=O)c1n[nH]c(-c2cccc(Cl)c2)c1C#CCCO | 65.1 |  |  | 
